Measured values reported in ChEMBL document CHEMBL3244386, “Synthesis of fused [1,2,6]thiadiazine 1,1-dioxides as potential transition-state analogue inhibitors of xanthine oxidase and guanase” (J Med Chem, 1979).
Calls of active or inactive are those of the source. The calls are words filed in the database; no cut-off is given here.

Experiments:
[1] = target: T1, Xanthine dehydrogenase/oxidase (Homo sapiens, UniProt P47989); experiment: Inhibition of xanthine oxidase (unknown origin) assessed as conversion of xanthine to uric acid under aerobic condition at 0.5 mM after 1 hr; details: 500 µM
T1 sequence (P47989 whole entry): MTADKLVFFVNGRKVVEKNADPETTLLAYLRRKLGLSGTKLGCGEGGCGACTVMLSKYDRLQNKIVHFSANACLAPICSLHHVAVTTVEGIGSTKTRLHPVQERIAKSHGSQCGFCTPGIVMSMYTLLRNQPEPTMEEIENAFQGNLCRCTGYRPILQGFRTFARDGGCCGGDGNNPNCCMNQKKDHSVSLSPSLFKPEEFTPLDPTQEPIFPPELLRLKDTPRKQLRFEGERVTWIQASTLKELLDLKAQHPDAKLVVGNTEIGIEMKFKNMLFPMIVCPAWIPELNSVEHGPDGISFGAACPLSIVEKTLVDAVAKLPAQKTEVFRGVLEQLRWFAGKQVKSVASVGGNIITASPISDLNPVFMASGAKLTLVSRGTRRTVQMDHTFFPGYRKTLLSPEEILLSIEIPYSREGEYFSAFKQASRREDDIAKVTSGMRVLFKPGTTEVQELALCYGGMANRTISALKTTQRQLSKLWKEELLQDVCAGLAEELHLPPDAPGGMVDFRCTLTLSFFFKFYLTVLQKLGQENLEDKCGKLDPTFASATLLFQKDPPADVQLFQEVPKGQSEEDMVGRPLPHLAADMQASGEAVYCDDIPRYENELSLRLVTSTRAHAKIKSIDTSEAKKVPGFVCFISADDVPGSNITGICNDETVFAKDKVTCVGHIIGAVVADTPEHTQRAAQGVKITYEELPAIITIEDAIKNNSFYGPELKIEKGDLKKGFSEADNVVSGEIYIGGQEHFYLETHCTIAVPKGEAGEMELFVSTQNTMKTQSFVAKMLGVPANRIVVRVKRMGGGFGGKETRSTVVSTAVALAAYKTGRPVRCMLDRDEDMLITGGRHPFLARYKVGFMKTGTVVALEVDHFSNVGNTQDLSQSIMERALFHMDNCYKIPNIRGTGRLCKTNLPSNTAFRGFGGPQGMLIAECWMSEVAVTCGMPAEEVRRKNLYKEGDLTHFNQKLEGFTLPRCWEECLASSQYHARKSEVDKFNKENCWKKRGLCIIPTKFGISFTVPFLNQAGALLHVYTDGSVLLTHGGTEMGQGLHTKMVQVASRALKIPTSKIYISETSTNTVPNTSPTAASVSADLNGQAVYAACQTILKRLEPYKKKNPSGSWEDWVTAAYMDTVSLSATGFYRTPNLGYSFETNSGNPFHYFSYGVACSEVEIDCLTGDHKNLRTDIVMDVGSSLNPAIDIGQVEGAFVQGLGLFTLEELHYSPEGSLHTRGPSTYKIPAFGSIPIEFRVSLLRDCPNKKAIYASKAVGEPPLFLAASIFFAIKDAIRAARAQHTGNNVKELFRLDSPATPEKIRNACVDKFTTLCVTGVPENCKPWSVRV
Procedure, shortened: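 Oxidized-form incubation: xanthine oxidase (50 µL of 1.2 µM) was incubated aerobically for 1.0 h with 1.0 mL of a 5 × 10⁻⁴ M compound solution and EDTA in Tris-HCl buffer, total 2.75 mL. Xanthine was then added, and the initial rate of uric acid formation was read at 295 nm against controls without compound.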

[2] = target: T1, Xanthine dehydrogenase/oxidase; experiment: Inhibition of xanthine oxidase (unknown origin) assessed as conversion of xanthine to uric acid under anaerobic condition at 5 X 10^-4 M after 1 hr; details: 500 µM
Procedure, shortened: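 Reduced-form incubation: xanthine oxidase (50 µL of 1.2 µM), 1.0 mL of a 5 × 10⁻⁴ M compound solution and EDTA in pH 7.4 Tris were purged with N₂. Xanthine was added to reduce the enzyme, and the sealed tube was held 1 h at 25 °C (compound:enzyme 8.3 × 10³). The tube was then opened to air, xanthine added, and the 295 nm initial rate compared with controls.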

Oryctolagus cuniculus [3] = organism: Oryctolagus cuniculus; experiment: Inhibition of rabbit liver guanase using guanine as substrate compound treated at 28 times substrate concentration
Procedure, shortened: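 Rabbit liver guanase, diluted from a 10 mg protein/mL stock, run at pH 7.4 in 0.05 M Tris-HCl with 13.3 µM guanine as substrate. Inhibitor was added at varying amounts, at least 28 times the substrate concentration. The enzyme was added last to start the reaction. Guanine loss was followed at 248 nm, and velocities were compared with the uninhibited control.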

[4] = Dissociation constant, pKa of the compound by titrimetric analysis; type: physicochemical
Oryctolagus cuniculus [5] = organism: Oryctolagus cuniculus; experiment: Inhibition of rabbit liver guanase using guanine as substrate compound treated at 32 times substrate concentration
Procedure, shortened: (§1)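 Rabbit liver guanase assay in 1.0 mL pH 7.4 0.05 M Tris-HCl with 13.3 µM guanine, started by adding enzyme. Guanine disappearance was followed at 248 nm and compared with a reaction run without inhibitor.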

Oryctolagus cuniculus [6] = organism: Oryctolagus cuniculus; experiment: Noncompetitive inhibition of rabbit liver guanase using guanine as substrate by Lineweaver-Burk plot analysis
Procedure, shortened: (§2)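 Kinetics used rabbit liver guanase in pH 7.4 0.05 M Tris-HCl, with guanine at 20, 10, 6.4 and 4.8 µM and four inhibitor concentrations, read at 248 nm. Lineweaver–Burk (1/V vs 1/[S]) and Dixon (1/V vs [I]) plots were drawn. Ki was taken from the Dixon x-intercept ([…]).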

Oryctolagus cuniculus [7] = organism: Oryctolagus cuniculus; experiment: Inhibition of rabbit liver guanase using 13.3 uM guanine as substrate assessed as ([I]/[S])50
Procedure, shortened: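 Rabbit liver guanase in 1.0 mL pH 7.4 0.05 M Tris-HCl with 13.3 µM guanine and varying inhibitor, started by adding enzyme. Guanine loss read at 248 nm. V0/Vi was plotted against [I], and I50 was taken where V0/Vi = 2, then expressed relative to the substrate level. Values were reproducible within ±20%.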

[8] = Noncompetitive inhibition of rabbit liver guanase using guanine as substrate by Dixon plot analysis; set-up: species or system Oryctolagus cuniculus; procedure, shortened: as §2
Oryctolagus cuniculus [9] = organism: Oryctolagus cuniculus; experiment: Inhibition of rabbit liver guanase using guanine as substrate at 0.4 mM; procedure, shortened: as §1
Oryctolagus cuniculus [10] = organism: Oryctolagus cuniculus; experiment: Inhibition of rabbit liver guanase using guanine as substrate compound treated at 46 times substrate concentration; procedure, shortened: as §1

SMILES	inhibition (INH) [1]	inhibition (INH) [2]	pKa [4]	other results
O=C1NS(=O)(=O)Nc2nc[nH]c21	Not Active	Not Active	–	inhibition (Oryctolagus cuniculus [3]): inactive
NC1=NS(=O)(=O)Nc2[nH]ncc21	Not Active	Not Active	4.1	inhibition (Oryctolagus cuniculus [5]): inactive
NC1=NS(=O)(=O)Nc2nc[nH]c21	Not Active	Not Active	–	–
NC1=NS(=O)(=O)Nc2nsnc21	Not Active	Not Active	3.2	inhibition (Oryctolagus cuniculus [6]): Active; Ratio (Oryctolagus cuniculus [7]): 11; Ki [8]: 190 µM
O=c1[nH]cnc2nsnc12	–	–	–	inhibition (Oryctolagus cuniculus [9]): inactive
NC1=NS(=O)(=O)Nc2[nH]cnc21	–	–	–	inhibition (Oryctolagus cuniculus [10]): inactive
O=C1NS(=O)(=O)Nc2[nH]ncc21	Not Active	Not Active	6.5	inhibition (Oryctolagus cuniculus [6]): Active; Ratio (Oryctolagus cuniculus [7]): 15; Ki [8]: 250 µM
